# Hits are enriched below; roughly 2.1% of the tested compounds scored in any of these assays.
# b-catenin transl: modulators of beta-catenin nuclear translocation, primary screen, imaging, HeLa cells, immunofluorescence, high-content; nuclear translocation activity, % at 5 µM; 190,000 tested, 0.3% active; AID 1665, 2009;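 active = nuclear translocation activity above 50% at 5 µM, with a well cell count of 50 or more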;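 note: per-cell ratio of nuclear to cytoplasmic median beta-catenin stain intensity; plate controls were DMSO negative control for no effect and GSK-3 inhibitor IX positive control for full effect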
#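 Test system: human HeLa cells, endogenous beta-catenin. Times: 24 h compound exposure, 37°C. Measured by: beta-catenin immunofluorescence imaging with DAPI.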
# ABCG2 block: ABCG2 efflux pump inhibitors, primary screen, multiplex with ABCB1, IgMXP3 cells, flow cytometry; Broad substrate specificity ATP-binding cassette transporter ABCG2 (Homo sapiens), Q9UNQ0; JC-1 efflux; inhibition, % at 6.6 µM; 190,000 tested, 0.1% active; AID 1325, 2008;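 active = inhibition above 80%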;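 note: 0% = DMSO and 100% = nicardipine control wells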
#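 System: two drug-resistant human cell lines, ABCG2 and ABCB1; controls: nicardipine high and DMSO low controls; times: 10 min exposure at 25 °C with rotation, no wash; detection: flow cytometry of retained JC-1 fluorescence; read-out basis: percent efflux inhibition, scaled nicardipine 100% to DMSO 0%; doses: one concentration, 6.6 µM final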
# Autophagy HCS: autophagy modulators in MEF cells, primary screen, imaging, high-content, MEF GFP-LC3; MEF GFP-LC3 puncta imaging; test concentration mostly 10 µM; calls only at 10 µM (by protocol); 190,000 tested, 0.98% active;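 active = percentage of spot-positive cells more than 3 SD above its plate mean, without a fluorescence outlier flag or 80% toxicity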;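 note: spot-positive cell cutoff set from DMSO-treated cells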
# MT stabilizer: microtubule stabilizers in HeLa cells, primary screen, imaging, high-content imaging | % tubulin-high responders, % at 10 µM | 200,000 tested, 0.83% active | AID 2205, 2009 | HeLa tubulin immunostaining HCS, 24 h; share of cells brighter than vehicle mean+2SD;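 active = plate Z-score above 3 for both tubulin-high and condensed-nucleus cell shares, with cell loss under 80%, at 10 µM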;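 note: anti alpha tubulin signal scored within the nucleus-defined area of each cell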
# ABCB1 block: ABCB1 efflux pump inhibitors, primary screen, cell-based, multiplex, flow cytometry, ABCG2 counter-screen; CCRF-Adr cells, JC-1 efflux; inhibition, % at 6.6 µM; 190,000 tested, 0.067% active; AID 1326, 2008; in the data active = inhibition above about 40%;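 note: 0% = vehicle and 100% = reference inhibitor; higher value means more JC-1 retained so stronger ABCB1 efflux block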
# Arbovirus inh: antivirals against arbovirus infection, primary screen, cell-based, full library, 10K replicate subset. arbovirus infection cell-based antiviral screen. inhibition, % at 10 µM. 200,000 tested, 0.37% active. AID 1251, 2008; in the data active = inhibition above about 30%
# An asterisk follows results filed as active; i = inactive; / = no result shown; + = active, no number.
SMILES,b-catenin transl,ABCG2 block,Autophagy HCS,MT stabilizer,ABCB1 block,Arbovirus inh
Cc1cccnc1NC(=O)c1ccccc1NC(=O)C(C)(C)C,-5.2,0.7,i,4.9,0.0,6.2
O=C(OCc1nc2ccccc2[n+]([O-])c1C(=O)c1ccccc1)c1cccnc1,-0.9,/,/,/,/,/
CCOC(=O)C1(Cc2cccc(OC)c2)CCN(Cc2ccccc2OC)CC1,-2.6,2.0,i,2.9,1.6,11.3
O=c1c(Cl)c(N2CCN(c3ccc(F)cc3)CC2)cnn1C12CC3CC(CC(C3)C1)C2,0.5,1.1,i,3.2,2.7,37.0*
CCOC(=O)c1cnc(-c2ccccc2)nc1Oc1ccc(Cl)c(Cl)c1,/,2.2,i,1.7,0.2,-8.5
Cc1ccc(/C=C2/NC(=O)N(Cc3ccccc3)C2=O)s1,1.5,2.4,i,2.0,0.5,6.4
Cc1c(O)ccc2c3c(c(=O)oc12)CCCC3,/,1.0,i,3.3,0.1,5.5
COc1ccc(C2=Nn3c(nnc3-c3ccccc3OC)SC2)cc1OC,58.0*,-0.6,i,16.5*,-2.1,-4.7
CCOCCCNC(=O)COC(=O)/C=C/c1ccc(S(=O)(=O)N2CCc3ccccc32)cc1,-3.9,6.4,i,6.2,0.9,-1.4
CCOC(=O)CNC(=O)CSc1nc2cccnc2n1C,-8.1,2.2,+,1.0,0.8,7.8
CN(C)c1ccc(/C=C2\SC(=O)N(CC(O)Cn3c4ccccc4c4ccccc43)C2=O)cc1 (stereo not given),0.7,2.8,+,4.7,1.5,-5.1
O=c1[nH]c(SCCOc2cccc3ccccc23)nc2ccccc12,-2.1,8.2,+,2.9,0.6,-2.9
COc1ccc(/C=C/C(=O)Nc2ccccc2C(=O)O)cc1OC,-2.5,0.0,i,3.1,-0.2,57.6*
O=C(COC(=O)c1sc2ccccc2c1Cl)NC1CCCCC1,-3.9,2.5,i,2.2,0.0,2.1
O=CNCC(=O)NCCc1ccc(Cl)cc1,0.5,6.6,i,4.3,0.5,36.7*
COc1cccc(/C=N/NC(=S)Nc2cccnc2)c1,-3.6,12.0,+,3.1,0.0,-0.5
O=C(c1cccc(F)c1)N1CCCN(C(=O)c2cccc(F)c2)CC1,1.8,4.6,i,1.4,1.8,6.7
COc1ccccc1CN=Cc1[nH]c2ccc(Br)c(Cl)c2c1O,-13.0,0.1,i,1.5,0.9,-1.0
Brc1ccccc1/C=N/Nc1ccc2ccccc2n1,1.0,-21.3,i,5.4,-2.8,39.2*
COc1ccc(OC)c(NS(=O)(=O)c2ccc(N3CCCC3=O)cc2)c1,146.8*,-0.3,+,22.3*,-0.1,-14.2
COC(=O)c1ccc2c(c1)C(C)(C)C(/C=C/c1ccccc1O)=[N+]2C,1.4,3.6,i,53.1*,0.1,-31.6
N#Cc1cc(-c2ccccc2)nc(Oc2ccccc2)n1,-1.5,1.2,i,2.8,0.0,16.5
Cn1c(CN2CCOCC2)nc2cc(NC(=O)COc3ccc([N+](=O)[O-])cc3)ccc21,1.4,12.4,i,1.3,0.7,7.8
COc1cccc(OC)c1-c1nn2c(-c3cc(-c4ccccc4)n[nH]3)nnc2s1,37.2,3.0,i,40.2*,0.8,-11.9
O=C(NCc1cccs1)C1CC(c2ccc(Cl)c(Cl)c2)=NO1 (stereo not given),62.5*,14.8,i,3.1,-1.3,-11.8
SMILES,b-catenin transl,ABCG2 block,Autophagy HCS,MT stabilizer,ABCB1 block,Arbovirus inh
COCCn1c(C)cc(C(=O)COC(=O)CCc2ccc(S(=O)(=O)N3CCOCC3)cc2)c1C,-0.4,1.8,i,2.1,0.6,4.4
CCOc1ccccc1C(=O)Nc1cc(OC)ccc1OC,-3.3,100.0*,+,5.4,2.9,-8.7
CN1CCN(c2ccc([N+](=O)[O-])cc2C(=O)c2ccc(Cl)cc2)CC1,184.8*,7.8,i,43.4*,1.4,-24.5
Cc1cc(C)n(CCC(=O)N/N=C/c2cccc([N+](=O)[O-])c2)n1,-0.5,/,/,/,/,/
COc1cc2[nH]c(=O)n(Cc3ccc(C(=O)NC4CCCC4)cc3)c(=O)c2cc1OC,-0.2,0.9,i,2.2,0.0,-0.9
N#Cc1ccc(Oc2ccc(C(N)=O)cc2)cc1C#N,-2.4,10.4,i,1.7,1.0,0.2
CCc1ccc(NC(=O)COc2ccc(F)cc2C(=O)c2cnn(-c3ccccc3)c2)cc1,-0.2,16.0,i,20.2*,2.3,-5.9
CCOc1ccc(NC(=O)N2CCC(C(=O)c3ccc(F)cc3)CC2)cc1,2.0,1.1,i,3.1,0.4,-5.0
COc1ccc(C(=O)Nc2ccccc2C(=O)O)cc1NC(=O)C(c1ccccc1)c1ccccc1,0.8,/,/,/,/,/
O=C(CCN1C(=O)c2ccc([N+](=O)[O-])cc2C1=O)Nc1nccs1,1.3,0.1,+,0.9,0.0,-2.1
CN(C)c1ccc(/C=N/OC(=O)Nc2ccccc2Cl)cc1,0.4,0.7,i,31.0*,-0.1,0.8
Clc1ccc(Cn2ncc3c(NCc4ccco4)ncnc32)c(Cl)c1,/,0.8,i,46.0*,0.2,-16.2
O=C(CSCC(=O)N1CCCCC1)OCC(=O)c1c[nH]c2ccccc12,2.8,1.9,i,6.0,-0.1,74.6*
N=C1/C(=C\c2ccc(-c3cc(Cl)cc(Cl)c3)o2)C(=O)N=C2SC=C(c3ccccc3)N12,-0.6,-11.4,i,6.6,-1.9,-9.4
CCOc1cccc(-c2nnc3n2N=C(c2cc(OC)ccc2OC)CS3)c1,1.5,8.2,i,29.0*,1.9,3.1
c1csc(C2=Nn3c(nnc3-c3ccncc3)SC2)c1,-0.1,7.1,i,2.8,0.8,29.6
Cc1c(C(=O)C(=O)N2CCN(C)CC2)c2ccccc2n1C,-4.6,0.2,i,2.4,0.2,11.9
COc1ccc(-c2ccnc(-c3ccc(O)cc3)n2)cc1,64.3*,6.8,i,12.4,0.1,-13.0
CC1(C)CC(=O)c2sc(NS(=O)(=O)c3ccc(Br)cc3)nc2C1,0.0,-2.4,i,4.2,0.2,5.9
O=C(Cn1nc(-c2ccccc2)c2ccccc2c1=O)Nc1ccc(F)cc1,1.6,/,/,/,/,/
Cc1cc([N+](=O)[O-])ccc1NC(=O)Cc1ccc(F)cc1,0.4,7.1,i,3.8,0.5,3.7
COCCN(Cc1cc2cc(C)cc(C)c2nc1Cl)C(=O)Nc1ccccc1,0.3,8.3,i,33.5*,2.0,-15.6
CN(CCCNC(=O)c1ccc(N2CCCC2=O)cc1)c1ccccc1,1.1,0.6,i,2.7,0.3,-5.6
